{"source": "paper PMC11923060", "about": "(Scientific Reports, 2025)", "key": {"[1]": {"tested_on": "testes", "test": "Immunofluorescence of tight junction proteins in testicular tissue", "type": "in vivo, Kunming mice", "conditions": "Days 20 and 40, + LPS, compared to the LPS group, n = 10 mice/group"}, "[2]": {"tested_on": "testes", "test": "Western blot of junction proteins in testicular tissue", "type": "in vivo, Kunming mice", "conditions": "Days 20 and 40, + LPS, vs LPS group, n = 10 mice/group", "in_short": "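Male Kunming mice (8–10 wk), n = 10/group, gavaged with test peptide 0.5 mg/kg or antibiotic control 25 mg/kg in 200 µL saline for 20 d (10 doses) or 40 d (20 doses), then one i.p. LPS 5 mg/kg; killed 24 h later. ~100 mg testis homogenized in RIPA/protease inhibitors; PVDF blocked in skim milk 2 h, primary antibody overnight 4 °C, secondary 2 h, ECL.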"}}}
{"substance": "polymyxin B", "values": [{"measurement": "expression of Claudin-1 (immunofluorescence)", "setting": "[1]", "value": "significant increases"}, {"measurement": "expression of N-cadherin (immunofluorescence)", "setting": "[1]", "value": "significant increases"}, {"measurement": "protein expression of TWIST1 (Western blot)", "setting": "[2]", "value": "significantly inhibited"}]}
